Measured values pooled from the literature.
Compare with care: the assays were run in different laboratories.
GAK: Cyclin-G-associated kinase (GAK, Homo sapiens, UniProt O14976)
PADI3: Protein-arginine deiminase type-3 (PADI3, Homo sapiens, UniProt Q9ULW8)
KRAS G12C: GTPase KRas (KRAS, Homo sapiens, UniProt P01116, G12C)
AMY2: Pancreatic alpha-amylase (AMY2, Sus scrofa, UniProt P00690)
Maoa: Amine oxidase [flavin-containing] A (Maoa, Rattus norvegicus, UniProt P21396)
RIPK1: Receptor-interacting serine/threonine-protein kinase 1 (RIPK1, Homo sapiens, UniProt Q13546)

| Structure (SMILES) | target | assay | setting | measurement | result |
| --- | --- | --- | --- | --- | --- |
| FC(F)(F)c1cccc(Nc2ccnc3ccc(C(F)(F)F)cc23)c1 | GAK | thermal stability, DSF | 10 µM | ΔTm | 1.3 °C |
| CC(C)(C)n1nnc([C@H](CCCNC(=N)CCl)NC(=O)c2ccccc2C(=O)O)n1 | PADI3 | enzyme activity, inhibitor | – | kinact/KI | 292 M⁻¹ s⁻¹ |
| C=CC(=O)Nc1cccc(-c2noc([C@@]3(C)CCCc4sc(N)c(C#N)c43)n2)c1 | KRAS G12C | cell-free assay, inhibitor | – | kinact | 0.000306 s⁻¹ |
| CC(C)(C)n1nnc([C@H](CCCNC(=N)CF)NC(=O)c2ccccc2C(=O)O)n1 | PADI3 | enzyme activity, inhibitor | – | kinact/KI | 261 M⁻¹ s⁻¹ |
| O=S(=O)(Nc1nccs1)c1ccc(N=NN(O)c2ccccc2)cc1 | AMY2 | enzyme activity, inhibitor | 60 µg/mL | inhibition | 15.8% |
| C[C@@H]1CN(c2ccc3ncc(-c4ccc5[nH]nc(C6CC6)c5c4)n3n2)C[C@H](C)O1 | Cyclin-dependent kinase 19 (CDK19, Homo sapiens, UniProt Q9BWU1) | binding, competition with immobilised ligand | 50 nM | remaining binding | 90% |
| COc1cc(C=CC(=O)CC(c2ccc(N(C)C)cc2)n2ccnc2)ccc1O (stereo not shown) | AMY2 | enzyme activity, inhibitor, absorbance | 2.5 µg/mL | inhibition | 67.3% |
| O=C1OC[C@H]2OC(O)[C@H](O)[C@@H](O)[C@@H]2OC(=O)c2cc(O)c(O)c(O)c2-c2c(O)c(O)c3oc(=O)c4c(c(O)c(O)c5oc(=O)c2c3c54)-c2c1cc(O)c(O)c2O (mixture of isomers) | Genome polyprotein, protease (Hepatitis C virus genotype 1b, UniProt Q9WMX2) | enzyme activity, inhibitor, fluorescence | – | IC90 | ~1 µM |
| COc1cc(C=Cc2cc(-c3ccc(N(C)C)cc3)nc(O)n2)ccc1O | AMY2 | enzyme activity, inhibitor, absorbance | 5 µg/mL | inhibition | 72.4% |
| Cn1c2c(c3ccc(Cl)c(Cl)c31)C(C#N)C1(CCNCC1)NC2=O (racemic) | Serine/threonine-protein kinase DCLK1 (DCLK1, Homo sapiens, UniProt O15075) | thermal stability, DSF | 10 µM | ΔTm | 0.9 °C |
| CC/C(=N\NC(=O)NCc1cccc(O)c1)c1ccc(O)c(C)c1O | Fibroblast growth factor receptor 3 (FGFR3, Homo sapiens, UniProt P22607, K650E) | enzyme activity, inhibitor | 0.1 µM | inhibition | 1.3% |
| CS(=O)(=O)c1ccc(Nc2ccnc3ccc(C(F)(F)F)cc23)cc1 | GAK | thermal stability, DSF | 10 µM | ΔTm | 0.2 °C |
| CC(C)(C)n1nnc([C@H](CCCNC(=N)CCl)NC(=O)c2ccc(-c3ccccc3)cc2)n1 | PADI3 | enzyme activity, inhibitor | – | kinact/KI | 82.3 M⁻¹ s⁻¹ |
| NCc1ccc(Br)cc1 | Maoa | enzyme activity, substrate | pH 7.5 | Km | 34 µM |
| Cc1noc(NS(=O)(=O)c2ccc(N=NN(C)O)cc2)c1C | AMY2 | enzyme activity, inhibitor | 20 µg/mL | inhibition | 21.1% |
| COc1cc(Cl)c(C(=O)N[C@@H](CN[C@H]2CC[C@@H](N)CC2)Cc2ccc(C#N)cc2)cc1-c1ccc(CN[C@H](C)c2ccc(C)cc2)o1 | RIPK1 | enzyme activity, inhibitor | 1 µM | remaining activity | 96% |
| Fc1cccc(Nc2ccnc3ccc(C(F)(F)F)cc23)c1 | GAK | thermal stability, DSF | 10 µM | ΔTm | 4.3 °C |
| C=CC(=O)Nc1ccc(-c2noc([C@@]3(C)CCCc4sc(N)c(C#N)c43)n2)cc1 | KRAS G12C | cell-free assay, inhibitor | – | kinact | 0.000194 s⁻¹ |
| COc1cc(Nc2ccnc3ccc(C(C)(C)C)cc23)cc(OC)c1OC | GAK | thermal stability, DSF | 10 µM | ΔTm | 5.2 °C |
| N=C(CF)NCCC[C@H](NC(=O)c1ccccc1C(=O)O)c1nn[nH]n1 | PADI3 | enzyme activity, inhibitor | – | kinact/KI | 63.3 M⁻¹ s⁻¹ |

| Structure (SMILES) | target | assay | setting | measurement | result |
| --- | --- | --- | --- | --- | --- |
| CCCN(O)N=Nc1ccc(S(=O)(=O)Nc2cc(C)on2)cc1 | AMY2 | enzyme activity, inhibitor | 20 µg/mL | inhibition | 10.5% |
| CC(C)(C)n1nnc([C@H](CCCNC(=N)CF)NC(=O)c2ccc(-c3ccccc3)cc2)n1 | PADI3 | enzyme activity, inhibitor | – | kinact/KI | 11.7 M⁻¹ s⁻¹ |
| CN(O)N=Nc1ccc(S(=O)(=O)Nc2nccs2)cc1 | AMY2 | enzyme activity, inhibitor | 120 µg/mL | inhibition | 42.1% |
| COc1ccc(Nc2ccnc3ccc(C(F)(F)F)cc23)cc1OC | GAK | thermal stability, DSF | 10 µM | ΔTm | 3.4 °C |
| CCCN(O)N=Nc1ccc(S(=O)(=O)Nc2nccs2)cc1 | AMY2 | enzyme activity, inhibitor | 240 µg/mL | inhibition | 63.2% |
| N=C(CCl)NCCC[C@H](NC(=O)c1ccc(-c2ccccc2)cc1)c1nn[nH]n1 | PADI3 | enzyme activity, inhibitor | – | kinact/KI | 131 M⁻¹ s⁻¹ |
| O=C(O)CCC(=O)C(=O)O | Lysine-specific demethylase 4D (KDM4D, Homo sapiens, UniProt Q6B0I6) | enzyme activity, substrate | – | Km | 6.9 µM |
| NCc1ccc(C(F)(F)F)cc1 | Maoa | enzyme activity, substrate | pH 7.5 | Km | 194 µM |
| COc1cc(C=CC(=O)CC(c2ccc([N+](=O)[O-])cc2)n2ccnc2)ccc1O (stereo not shown) | AMY2 | enzyme activity, inhibitor, absorbance | 2.5 µg/mL | inhibition | 62.6% |
| Cc1ccc(C(=O)Nc2ccc(CN3CCN(C)CC3)c(C(F)(F)F)c2)cc1C#Cc1cnc2cccnn12 | GAK | enzyme activity, inhibitor | 23.5 nM | remaining activity | 73% |
| CCCOc1ccc(OC)c(F)c1C(=O)c1ccc(C(=O)N[C@@H]2CNC[C@H]2NC(=O)c2ccc3[nH]ncc3c2)cc1 | Serine/threonine-protein kinase MRCK beta (CDC42BPB, Homo sapiens, UniProt Q9Y5S2) | enzyme activity, inhibitor | 0.75 µM | remaining activity | 7% |
| Cc1ccc(C(=O)NCc2ccsc2)cc1C#Cc1cn(C(C)C)c2ncnc(N)c12 | RIPK1 | enzyme activity, inhibitor | 1 µM | activity vs control | 30% |
| FC(F)(F)c1ccc2nccc(Nc3ccc4c(c3)OCCO4)c2c1 | GAK | thermal stability, DSF | 10 µM | ΔTm | 1.5 °C |
| Cc1cc(NS(=O)(=O)c2ccc(N=NN(C)O)cc2)no1 | AMY2 | enzyme activity, inhibitor | 20 µg/mL | inhibition | 10.5% |
| CN1CCN(C(=O)c2ccc3cc(CCNc4ccnc5ccc(C#N)cc45)ccc3c2)CC1 | Cyclin-dependent kinase 19, with cyclin C (CDK19, Homo sapiens, UniProt Q9BWU1) | binding, TR-FRET | – | kon | 939000 M⁻¹ s⁻¹ |
| FC(F)(F)c1ccc2nccc(Nc3ccc4c(c3)OCO4)c2c1 | GAK | thermal stability, DSF | 10 µM | ΔTm | 3.2 °C |
| CCN(O)N=Nc1ccc(S(=O)(=O)Nc2cc(C)on2)cc1 | AMY2 | enzyme activity, inhibitor | 20 µg/mL | inhibition | 26.3% |
| Nc1ncnc2occ(-c3ccc(NC(=O)Nc4cc(C(F)(F)F)ccc4F)cc3)c12 | Cyclin-dependent kinase 4, with cyclin D1 (CDK4, Homo sapiens, UniProt P11802) | cell-free assay, inhibitor | 20 µM | remaining signal | 17% |
| Fc1cc(Nc2ccnc3ccc(C(F)(F)F)cc23)ccc1Cl | GAK | thermal stability, DSF | 10 µM | ΔTm | 4.5 °C |
| Cc1cc(NS(=O)(=O)c2ccc(N=NN(O)c3ccccc3)cc2)no1 | AMY2 | enzyme activity, inhibitor | 300 µg/mL | inhibition | 73.7% |
